Laboratory results from ChEMBL document CHEMBL3865824, “New (E)-1-alkyl-1H-benzo[d]imidazol-2-yl)methylene)indolin-2-ones: Synthesis, in vitro cytotoxicity evaluation and apoptosis inducing studies” (Eur J Med Chem, 2016).

How the values were obtained:
[1] = Cytotoxicity against human MDA-MB-231 cells assessed as reduction in cell viability after 48 hrs by MTT assay; format: functional, cell-based; conditions: MDA-MB-231, 48 h
In short: (§1)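 Cells grown in DMEM or MEM with 10% FBS at 37 °C, 5% CO2. Seeded at 1×10^4 cells/well, incubated 48 h, then exposed to compound for 48 h with vehicle control. MTT (5 mg/mL stock) added for 4 h; formazan dissolved in DMSO, absorbance read at 570 nm. Preliminary screen at 50 µM. Compounds giving >50% inhibition were tested for dose-response curves; IC50 derived by linear regression of % inhibition versus concentration. Mean of three independent experiments in triplicate.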

[2] = Cytotoxicity against human MCF7 cells assessed as reduction in cell viability after 48 hrs by MTT assay; format: functional, cell-based; conditions: MCF7, 48 h; in short: as §1
[3] = Cytotoxicity against human BT549 cells assessed as reduction in cell viability after 48 hrs by MTT assay; format: functional, cell-based; conditions: BT-549, 48 h; in short: as §1
[4] = Cell cycle arrest in human MDA-MB-231 cells assessed as accumulation at G0/G1 phase at 4 uM after 24 hrs by propidium iodide staining based FACS analysis (reference value: 50.4 %); format: functional
In short: (§2)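 MDA-MB-231 at 1×10^6 cells/well treated with 1, 2 or 4 µM for 24 h, with a DMSO control. Cells harvested by trypsin, washed with PBS and fixed in 70% ethanol for 30 min at 4 °C. Stained 15 min at room temperature in the dark with PI buffer containing Triton X and DNase-free RNase A. Analysed by flow cytometry; G0/G1, S and G2/M fractions quantified.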

[5] = Cytotoxicity against human A549 cells assessed as reduction in cell viability after 48 hrs by MTT assay; format: functional, cell-based; conditions: A549, 48 h; in short: as §1
[6] = Cell cycle arrest in human MDA-MB-231 cells assessed as accumulation at G2/M phase at 4 uM after 24 hrs by propidium iodide staining based FACS analysis (reference value: 26 %); format: functional; in short: as §2
[7] = Cytotoxicity against human DU145 cells assessed as reduction in cell viability after 48 hrs by MTT assay; format: functional, cell-based; conditions: DU-145, 48 h; in short: as §1
[8] = Cell cycle arrest in human MDA-MB-231 cells assessed as accumulation at S phase at 4 uM after 24 hrs by propidium iodide staining based FACS analysis (reference value: 24.6 %); format: functional; in short: as §2
[9] = Selectivity ratio of IC50 for human MCF10A cells to IC50 for […] cells; format: ADME, cell-based, MCF-10A; conditions: MCF10A cells versus 4TI cells, read-out: Ratio IC50
[10] = Cytotoxicity against human MDA-MB-231 cells assessed as growth inhibition at 50 uM after 48 hrs by MTT assay relative to control; format: functional; conditions: MDA-MB-231, 48 h, read-out: GI; in short: as §1
[11] = Selectivity ratio of IC50 for human MCF10A cells to IC50 for human DU145 cells; format: ADME, cell-based, MCF-10A; conditions: MCF10A cells versus DU145 cells, read-out: Ratio IC50
[12] = Cytotoxicity against human MCF10A cells assessed as reduction in cell viability after 48 hrs by MTT assay; format: toxicity, cell-based, MCF-10A; in short: as §1
[13] = Cytotoxicity against human DU145 cells assessed as growth inhibition at 50 uM after 48 hrs by MTT assay relative to control; format: functional; conditions: DU-145, 48 h, read-out: GI; in short: as §1
[14] = Cytotoxicity against HGC cells assessed as reduction in cell viability after 48 hrs by MTT assay; format: functional, cell-based; conditions: Homo sapiens; in short: as §1
[15] = Selectivity ratio of IC50 for human MCF10A cells to IC50 for human MCF7 cells; format: ADME, cell-based, MCF-10A; conditions: MCF10A cells versus MCF7 cells, read-out: Ratio IC50
[16] = Selectivity ratio of IC50 for human MCF10A cells to IC50 for human A549 cells; format: ADME, cell-based; conditions: MCF10A cells versus A549 cells, read-out: Ratio IC50
[17] = Selectivity ratio of IC50 for human MCF10A cells to IC50 for human BT549 cells; format: ADME, cell-based, MCF-10A; conditions: MCF10A cells versus BT549 cells, read-out: Ratio IC50
[18] = Cytotoxicity against human MCF7 cells assessed as growth inhibition at 50 uM after 48 hrs by MTT assay relative to control; format: functional; conditions: MCF7, 48 h, read-out: GI; in short: as §1
[19] = Selectivity ratio of IC50 for human MCF10A cells to IC50 for human PC3 cells; format: ADME, cell-based, MCF-10A; conditions: MCF10A cells versus PC3 cells, read-out: Ratio IC50
[20] = Cytotoxicity against human BT549 cells assessed as growth inhibition at 50 uM after 48 hrs by MTT assay relative to control; format: functional; conditions: BT-549, 48 h, read-out: GI; in short: as §1
[21] = Cytotoxicity against human PC3 cells assessed as growth inhibition at 50 uM after 48 hrs by MTT assay relative to control; format: functional; conditions: PC-3, 48 h, read-out: GI; in short: as §1
[22] = Cytotoxicity against human A549 cells assessed as growth inhibition at 50 uM after 48 hrs by MTT assay relative to control; format: functional; conditions: A549, 48 h, read-out: GI; in short: as §1
[23] = Cytotoxicity against […] cells assessed as growth inhibition at 50 uM after 48 hrs by MTT assay relative to control; format: functional; conditions: Mus musculus, 4T1, 48 h; read-out: GI; in short: as §1
[24] = Selectivity ratio of IC50 for human MCF10A cells to IC50 for HGC cells; format: ADME, cell-based, MCF-10A; conditions: MCF10A cells versus HGC cells, read-out: Ratio IC50
[25] = Cytotoxicity against human PC3 cells assessed as reduction in cell viability after 48 hrs by MTT assay; format: functional, cell-based; conditions: PC-3, 48 h; in short: as §1
[26] = Cytotoxicity against […] cells assessed as reduction in cell viability after 48 hrs by MTT assay; format: functional, cell-based; conditions: 4T1, 48 h; in short: as §1
[27] = Selectivity ratio of IC50 for human MCF10A cells to IC50 for human MDA-MB-231 cells; format: ADME, cell-based, MCF-10A; conditions: MCF10A cells versus MDA-MB-231 cells, read-out: Ratio IC50
[28] = Cytotoxicity against HGC cells assessed as growth inhibition at 50 uM after 48 hrs by MTT assay relative to control; format: functional; conditions: Homo sapiens, read-out: GI; in short: as §1

**Q.** Which results are given for CCN(CC)CCNC(=O)c1c(C)[nH]c(/C=C2\C(=O)Nc3ccc(F)cc32)c1C [SUNITINIB]?
**A.** IC50 [1]: 7.44 µM; IC50 [2]: 23.8 µM; IC50 [3]: 15.5 µM; Activity [4]: 67.6%; IC50 [5]: 14.4 µM; Activity [6]: 13.9%; IC50 [7]: 16.4 µM; Activity [8]: 18.3%

**Q.** What does the source list for CC(C)n1c(/C=C2/C(=O)Nc3ccc(Cl)cc32)nc2ccccc21?
**A.** selectivity ratio [9]: 2 to 3; inhibition of growth at 50 µM [10]: > 50%; selectivity ratio [11]: 2 to 3; IC50 at 48 h [12]: 68.8 µM; IC50 [1]: 25.1 µM; inhibition of growth at 50 µM [13]: > 50%; IC50 [14]: 32.8 µM; IC50 [2]: 24 µM; IC50 [3]: 35.1 µM; selectivity ratio [15]: 2 to 3; IC50 [5]: 35.2 µM; selectivity ratio [16]: 2 to 3; selectivity ratio [17]: 2 to 3; inhibition of growth at 50 µM [18]: > 50%; selectivity ratio [19]: 2 to 3; IC50 [7]: 36.4 µM; inhibition of growth at 50 µM [20]: > 50%; inhibition of growth at 50 µM [21]: > 50%; inhibition of growth at 50 µM [22]: > 50%; inhibition of growth at 50 µM [23]: > 50%; selectivity ratio [24]: 2 to 3; IC50 [25]: 38.1 µM; IC50 [26]: 35.7 µM; selectivity ratio [27]: 2 to 3; inhibition of growth at 50 µM [28]: > 50%
